Reference: ChEMBL document CHEMBL1121917, “Structure--activity relationships in a broad-spectrum anthelmintic series. Acid chloride phenylhydrazones. 1. Aryl substitutions and chloride variations” (1981)

What was measured:
[1] = test system: Ovis aries; test: Percent reduction in Haemonchus eggs per gram, after treatment with 100 mg/kg dose of compound perorally in sheep; type: functional, Egg; details: route oral
Method in brief: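 Naturally parasitized lambs received compound orally, either as the aqueous suspension by stomach tube or as finely ground powder in gelatin capsules by balling gun. Activity was judged by the clinical test method, as a significant decrease in posttreatment helminth egg counts.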

[2] = test system: Ovis aries; test: Percent reduction in Ostertagia eggs per gram, after treatment with 100 mg/kg dose of compound perorally in sheep; type: functional, Egg; details: route oral
Method in brief: (§1)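 Naturally parasitized lambs were dosed orally at the stated mg/kg. Dosing was either as a suspension of finely ground compound by stomach tube, or as ground compound weighed into gelatin capsules and given by balling gun. Activity was scored by the clinical test method: the decrease in posttreatment helminth eggs per gram.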

[3] = test system: Ovis aries; test: Percent reduction in Strongyloides eggs per gram, after treatment with 100 mg/kg dose of compound perorally in sheep; type: functional, Egg; details: route oral
Method in brief: (§2)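 Naturally parasitized lambs, dosed orally either with a suspension by stomach tube or with finely ground compound in gelatin capsules by balling gun. Activity was scored by the clinical test method, meaning a significant fall in helminth egg counts after treatment.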

[4] = test system: Ovis aries; test: Percent reduction in Trichuris eggs per gram, after treatment with 100 mg/kg dose of compound perorally in sheep; type: functional, Egg; details: route oral; method in brief: as §2
[5] = test system: Ovis aries; test: Percent reduction in Oesophagostomum eggs per gram, after treatment with 100 mg/kg dose of compound perorally in sheep; type: functional, Egg; details: route oral; method in brief: as §1
[6] = test system: Ovis aries; test: Percent reduction in Nematodirus eggs per gram, after treatment with 100 mg/kg dose of compound perorally in sheep; type: functional, Egg; details: route oral; method in brief: as §1
[7] = species on record: Mus musculus; test: Percent clearance of Nematospiroides dubius from mouse after oral treatment of 7.5 mg/mouse/day; type: functional
Method in brief: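 Mice naturally carrying Syphacia obvelata were experimentally infected with Nematospiroides dubius and Hymenolepis nana, then grouped after a 2-week prepatency. Finely ground compound was suspended in aqueous 0.10% carboxymethylcellulose, 0.04% polysorbate 80 and 0.0042% polyparaben, and 0.1 mL was given orally by cannula once daily for 4 days to five mice. Necropsy followed 2 days later, scoring presence or absence of each parasite. Control clearance was subtracted from the treated clearance.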

[8] = test system: Ovis aries; test: Percent reduction in Moniezia eggs per gram, after treatment with 100 mg/kg dose of compound perorally in sheep; type: functional, Egg; details: route oral; method in brief: as §1
[9] = test system: Ovis aries; test: Percent reduction in Trichostrongylus eggs per gram, after treatment with 100 mg/kg dose of compound perorally in sheep; type: functional, Egg; details: route oral; method in brief: as §2
[10] = species on record: Canis familiaris; test: Percent reduction in Uncinaria eggs per gram, after oral treatment of 100 mg/dog dose of compound in a single treatment; type: functional, Canis lupus familiaris, Egg
Method in brief: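 Dogs naturally infected with Toxascaris leonina were experimentally infected with mixed Ancylostoma caninum and Uncinaria stenocephala larvae. Finely ground compound was given orally in gelatin capsules. Three egg count determinations were made before and three after treatment in each experiment.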

[11] = species on record: Canis familiaris; test: Percent reduction in Ancylostoma eggs per gram, after oral treatment of 100 mg/dog dose of compound in a single treatment; type: functional, Canis lupus familiaris, Egg
Method in brief: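 Dogs naturally infected with Toxascaris leonina were experimentally infected with mixed Ancylostoma caninum and Uncinaria stenocephala larvae. Finely ground compound was given orally in gelatin capsules. Fecal egg counts were taken three times before and three times after treatment, and activity was taken as the fall in egg counts.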

In the case of O=[N+]([O-])c1ccc(N/N=C(\Cl)c2ccccc2)cc1, the Reduction [1] is reported as 0%, the Reduction [2] is reported as 33% and the Reduction [3] is reported as 58%. For the same compound, the Reduction [4] was 100%, the Reduction [5] was 0% and the Reduction [6] was 0%. For the same compound, the Parasite_Clearance [7] was 0%, the Reduction [8] was 100% and the Reduction [9] was 57%. The Reduction [10] was 0% and the Reduction [11] was 0%.
